Source: PubChem BioAssay (several laboratories)
NR2E3 ag-1 – inhibitors of NR2E3-RetCOR corepressor binding, primary screen, NR2E3 agonist project, biochemical, TR-FRET, GST-NR2E3, biotin-RetCOR; Photoreceptor-specific nuclear receptor (Homo sapiens), Q9Y5X4; inhibition of corepressor binding, % at 4.78 µM; 1536-well; actives 0.12% (n = 320,000);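 active = percent inhibition above the cutoff of mean plus 3 SD of all tested compounds, set per screening campaign, cut at about 20% in these data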;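 note: 0% = DMSO wells and 100% = biotin wells as full block of FRET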
Target sequence (Q9Y5X4 whole entry, looked up): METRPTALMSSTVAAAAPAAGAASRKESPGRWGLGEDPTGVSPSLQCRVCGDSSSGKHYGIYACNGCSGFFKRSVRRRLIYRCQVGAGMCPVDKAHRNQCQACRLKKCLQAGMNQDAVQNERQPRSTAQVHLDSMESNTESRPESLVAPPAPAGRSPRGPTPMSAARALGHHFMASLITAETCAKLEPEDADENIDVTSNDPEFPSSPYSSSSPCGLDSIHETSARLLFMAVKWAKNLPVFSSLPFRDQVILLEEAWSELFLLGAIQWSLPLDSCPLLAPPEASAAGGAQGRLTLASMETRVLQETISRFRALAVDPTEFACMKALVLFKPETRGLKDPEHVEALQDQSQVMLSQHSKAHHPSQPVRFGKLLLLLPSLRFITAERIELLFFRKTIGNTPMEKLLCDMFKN
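System: GST-tagged NR2E3 plus biotinylated RetCOR corepressor; Buffer or medium: pH 7.5 Tris-based buffer; Probe or stimulus: RetCOR corepressor, biotinylated, 7 nM; Doses: compound at 4.8 µM, single dose; Schedule: 5 h incubation at 4 °C; Technique: time-resolved FRET; Evaluation: percent inhibition of TR-FRET ratio; Replication: one well per compound, singlicate testing.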
MsrA inh – bovine MsrA enzyme inhibitors, primary screen, biochemical, absorbance, HTS; inhibition, % at 15.5 µM; actives 0.75% (n = 360,000); purified bovine MsrA, absorbance read-out; AID 651718, 2012; in the data active = inhibition above about 4.5%;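 note: 0% = vehicle wells with enzyme and 100% = reference inhibitor wells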
NadD block – inhibitors of S. aureus NadD, primary screen, biochemical, colorimetric, uHTS. Nicotinate-nucleotide adenylyltransferase NadD (Staphylococcus aureus N315). purified NadD enzyme, colorimetric absorbance read-out. inhibition, % at 20 µM. actives 0.78% (n = 360,000); in the data active = inhibition above about 26%
GalR3 antag – GalR3 antagonists in HEK293 cells, primary screen, cell-based, fluorescence readout | Galanin receptor type 3 (Homo sapiens), O60755 | HEK293 GalR3-CNG cAMP membrane potential fluorescence; galR3 body fused to GalR1 C-terminus | inhibition, % at 3 µM | actives 0.44% (n = 360,000);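 active = inhibition above the screen-wide average plus 3 SD, cut at about 13% in these data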;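 note: forskolin and galanin both at EC90 stimulate the cells; cAMP rise reported by CNG channel membrane potential dye signal; 0% = forskolin plus galanin with DMSO and 100% = forskolin alone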
NR2E3 ag-2 – NR2E3 agonists in two-hybrid cells, primary screen, cell-based, luminescence, CHO-S, Gal4-NCOR/VP16-NR2E3; Photoreceptor-specific nuclear receptor (Homo sapiens), Q9Y5X4; actives 0.35% (n = 360,000); luciferase; AID 602229, 2012; inhibition of corepressor binding, % at 3.98 µM;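 active = inhibition above the mean of all tested compounds plus 3 SD, cut at about 70% in these data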;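 note: 0% = DMSO with NR2E3 transfected cells and 100% = cells lacking NR2E3 construct; higher means lower luciferase signal from less NR2E3 corepressor binding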
bovine MsrA act – bovine MsrA enzyme activators, primary screen, biochemical, absorbance, HTS | Methionine sulfoxide reductase A (Bos taurus) | purified bovine MsrA, absorbance read-out | activation, % at 10.6 µM | actives 0.3% (n = 360,000); in the data active = activation above about 7.5%;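 note: 0% = vehicle and 100% = reference activator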
GalR3 conf – GalR3 antagonist hit confirmation, cell-based, fluorescence, triplicate; shares compounds with GalR3 antag; HEK293 GalR3 CNG cAMP biosensor, membrane potential fluorescence; galR3 fused to GalR1 carboxy tail; challenged with forskolin and galanin at EC90; inhibition, % at 3 µM; actives 59% (n = 1,600); AID 652245, 2013;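 active = inhibition above the primary screen's cutoff, the mean inhibition of all screened compounds plus 3 SD, cut at about 13% in these data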;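 note: 0% = forskolin plus galanin and 100% = forskolin alone with DMSO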
CNG parental – nonspecific cAMP agonists in parental HEK-CNG cells, counter-screen for GalR3 antagonist project, cell-based, fluorescence, high throughput; shares compounds with GalR3 antag; HEK293-CNG parental cells, cAMP membrane potential fluorescence; normalised: DMSO wells 0%, forskolin wells 100%; activation, % at 3 µM; actives 10% (n = 1,600); AID 652268, 2013; in the data active = activation above about 1.3%
Numbers without * were called inactive; nt = no result shown. Hits are enriched below; roughly 2.5% of the tested compounds scored in any of these assays.

SMILES	NR2E3 ag-1	MsrA inh	NadD block	GalR3 antag	NR2E3 ag-2	bovine MsrA act	GalR3 conf	CNG parental
CCOc1cccc(C2C(C(=O)c3ccco3)=C(O)C(=O)N2c2nnc(C)s2)c1 (stereo not given)	4.6	0.0	3.2	21.6*	-38.9	-1.5	2.0	-0.1
Cc1cccc(Cc2cnc(N3C(=N)SC(c4ccccc4)C3=O)s2)c1 (stereo not given)	-0.9	1.4	16.3	1.2	-14.0	-1.8	nt	nt
O=C(Nc1ccc(-c2nc3ccccc3o2)cc1)c1ccc2c(c1)OCO2	5.1	1.3	0.1	-6.9	-34.7	-9.6	nt	nt
COc1ccccc1OCc1ccc(C(=O)OCC2CCCO2)o1 (stereo not given)	-0.4	-0.7	-14.4	14.6*	-15.9	-1.6	2.7	-0.2
CCOc1ccc(S(=O)(=O)Nc2nc3ccccc3nc2N2CCN(C)CC2)cc1	0.5	3.3	1.4	20.3*	-48.5	-15.2	17.1*	0.4
Cc1ccc(CNC(=O)c2ccccc2NC(=O)CSc2nnnn2C)cc1	2.3	-1.0	-4.5	-2.3	-2.3	-2.5	nt	nt
COCCN(Cc1cc2cc(C)ccc2[nH]c1=O)S(=O)(=O)c1ccc(Cl)cc1	-1.7	-0.2	-6.1	73.5*	-11.9	-0.3	3.8	0.3
O=C(Nc1ccc2c(c1)OCCO2)NC1CCCCC1	-1.3	0.4	2.3	nt	-126.3	3.0	-0.4	0.5
O=[N+]([O-])c1ccccc1N=Nc1ccc(O)cc1	-2.5	0.7	-2.2	1.3	-51.0	-3.3	nt	nt
O=C(CCSc1nnnn1-c1ccccc1)N1CCOCC1	1.1	0.5	-3.3	0.8	-22.6	2.4	nt	nt
NNC(=O)CSc1c(-c2ccccc2)c2cc(Cl)ccc2[nH]c1=O	nt	1.6	8.5	-4.0	-4.5	-10.1	nt	nt
O=C(Nc1ccc(-c2nc3ccccc3o2)cc1)c1ccc(N2C(=O)C3C4C=CC(C4)C3C2=O)cc1 (stereo not given)	-8.8	0.6	3.9	61.1*	-6.4	-1.1	109.6*	-0.9
O=C(N/N=C\c1ccc(Sc2ccccn2)o1)c1cccc(F)c1	-3.7	3.9	-2.5	0.3	-9.0	0.2	nt	nt
Cc1noc(C)c1Cn1nc(C(=O)O)c2ccccc2c1=O	2.2	0.1	-3.3	19.2*	-7.1	-0.9	27.0*	0.6
CN(C)S(=O)(=O)c1cccc(-c2cn3cccnc3n2)c1	-0.6	2.9	-0.7	nt	-14.3	-3.4	8.9	0.8
O=C1NCCN1c1ccc(CN2CCN(C3CCCCC3)C(CCO)C2)cc1 (stereo not given)	1.6	1.2	0.2	3.9	-14.3	-13.1	nt	nt
COc1cc(/C=C/C(=O)OCC(=O)Nc2ccc([N+](=O)[O-])cc2)ccc1O	2.4	3.4	-2.3	5.8	-7.4	-2.8	nt	nt
CCN(CC)S(=O)(=O)c1ccc(NC(=O)c2ccc(N(C)S(C)(=O)=O)cc2)cc1	-5.6	0.4	-5.3	103.4*	-17.7	-3.9	103.9*	-0.2
COc1ccc(-n2c(-c3ccc(Cl)cc3)c[n+]3c2CCc2ccccc2-3)cc1	3.3	0.3	12.5	62.1*	-2.0	-3.4	56.8*	1.0
CCn1c2ccccc2c2cc(NC(=O)COC(=O)c3ccccc3O)ccc21	4.7	0.9	13.5	-4.6	-28.8	-1.6	nt	nt
